Experimental findings from ChEMBL document CHEMBL1821616, “New insights into the structural requirements for pro-apoptotic agents based on 2,4-diaminoquinazoline, 2,4-diaminopyrido[2,3-d]pyrimidine and 2,4-diaminopyrimidine derivatives” (Eur J Med Chem, 2011) are described below.

In series [1] the test system is HT-29. As to the kind of experiment: Induction of apoptosis in human HT-29 cells assessed as caspase3 activation at IC50 after 48 hrs by FACS analysis relative to control. In kind it is functional. The method, boiled down: (§1)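 Active caspase-3 was detected by flow cytometry with a FITC anti-active-caspase-3 antibody kit, with readings at 14, 24 and 48 h. Treated cells were compared with untreated control cells. Results are scored as (+) for an increase of about 50% and (++) for a larger rise.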
A general note: Flow cytometry measures light scatter and fluorescence of single cells or particles in a stream.

For series [2], the system named is HT-29. As to the kind of experiment: Cytotoxicity against human HT-29 cells assessed as cell survival at 100 uM after 72 hrs by neutral red dye assay. Type of series: functional. Particulars: HT-29, 72 h, read-out: Survival. In outline: (§2)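 HT-29 and T-24 cells were grown in McCoy's medium and MDA-MB-231 in Leibovitz, each with 10% FBS plus penicillin/streptomycin, as monolayers at 37 °C in 5% CO2. Compounds in DMSO (≤0.5% v/v final) were applied for 72 h. Survival was read by neutral red uptake against 0.5% DMSO-treated cells, as the mean of triplicates.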

The nature of series [3]: Cytotoxicity against human CRL8799 cells assessed as cell survival at 20 to 100 uM after 72 hrs by neutral red dye assay. In kind it is cell-based. Particulars: read-out: Survival. The method, boiled down:
(§3)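 The non-tumoral lines were grown with 10% FBS plus penicillin/streptomycin, as monolayers at 37 °C in 5% CO2: CRL-8799 in MEG medium and CRL-11233 in BEGM. Compounds in DMSO (≤0.5% v/v final) were applied for 72 h. Survival was read by neutral red uptake against 0.5% DMSO solvent-treated controls, as the mean of triplicates.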

In series [4] the test system is HT-29. In words: Induction of apoptosis in human HT-29 cells assessed as DNA fragmentation after 48 hrs by ELISA relative to control. In kind it is functional. The method, boiled down: (§4)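 DNA fragmentation was measured with the Cell Death Detection ELISA Plus kit after treatment of cultured tumour cells. The signal is expressed relative to untreated control cultures, which are set to 1.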
In general terms: ELISA stands for enzyme-linked immunosorbent assay.

In series [5] the test system is MDA-MB-231. As to the kind of experiment: Induction of apoptosis in human MDA-MB-231 cells assessed as DNA fragmentation after 24 hrs by ELISA relative to control. Type of series: functional. In outline:
as §4

The subject of series [6] is MDA-MB-231. In words: Cytotoxicity against human MDA-MB-231 cells after 72 hrs by neutral red dye assay. As to conditions: MDA-MB-231, 72 h. In kind it is functional, cell-based. In outline:
(§5)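 Human tumour cells were grown as monolayers with 10% FBS and penicillin/streptomycin at 37 °C in 5% CO2 (HT-29 and T-24 in McCoy's, MDA-MB-231 in Leibovitz). They were exposed to compound in DMSO (≤0.5% v/v final) at screening concentrations of 20 and 100 μM for 72 h and read by neutral red uptake. Survival is relative to cells given DMSO only, in triplicate.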

The nature of series [7]: Cytotoxicity against human CRL11233 cells assessed as cell survival at 20 to 100 uM after 72 hrs by neutral red dye assay. Type of series: cell-based. Particulars: read-out: Survival. In outline:
as §3

The subject of series [8] is T-24. As to the kind of experiment: Cytotoxicity against human T24 cells assessed as cell survival at 100 uM after 72 hrs by neutral red dye assay. Particulars: T-24, 72 h, read-out: Survival. Type of series: functional. The method, boiled down: as §2
Series [9] relates to MDA-MB-231. As to the kind of experiment: Cytotoxicity against human MDA-MB-231 cells assessed as cell survival at 100 uM after 72 hrs by neutral red dye assay. Type of series: functional. Particulars: MDA-MB-231, 72 h, read-out: Survival. The method, boiled down: as §2
Series [10] relates to T-24. As to the kind of experiment: Induction of apoptosis in human T24 cells assessed as DNA fragmentation after 48 hrs by ELISA relative to control. Type of series: functional. In outline: as §4
Series [11] relates to T-24. As to the kind of experiment: Cytotoxicity against human T24 cells after 72 hrs by neutral red dye assay. In kind it is functional, cell-based. Particulars: T-24, 72 h. In outline:
as §5

Series [12] has as its system HT-29. As to the kind of experiment: Cytotoxicity against human HT-29 cells after 72 hrs by neutral red dye assay. Type of series: functional, cell-based. Particulars: HT-29, 72 h. In outline:
as §5

For series [13], the system named is T-24. In words: Induction of apoptosis in human T24 cells assessed as caspase3 activation at IC50 after 48 hrs by FACS analysis relative to control. In kind it is functional. The method, boiled down:
as §1

Activity calls are given as the source filed them. The rule behind the calls is not given here. Bounds are passed on as bounds.

As for `COc1ccc(CNc2nc(NCc3ccc(OC)cc3)c3cccnc3n2)cc1`, the Activity in series [1] came to 50%. For the same compound, the viability at 100 µM in series [2], in series [8] and in series [9] was < 45% throughout. The figures for the viability at 72 h, up to 100 µM in series [3] and in series [7] were 85% and 100%, respectively. Moreover, the “fold change (FC)” value was 2.7 in series [4], 1.5 in series [5] and 2.3 in [10]. The IC50 (in general, the concentration that inhibits the measured activity by half) in series [6] came out at 2.9 µM.

Regarding `Cc1ccc(CCNc2nc(NCCc3ccc(C)cc3)c3ccccc3n2)cc1`, in [1], the Activity was determined as 50%. Also, the viability at 100 µM in [2], in series [8] and in series [9] was < 45% each time. Besides, the viability at 72 h, up to 100 µM in series [3] and in [7] was 0% each time. For the same compound, the result in series [4] and in series [10] was inactive. Moreover, in series [5], the “fold change (FC)” value is given as 2.4. In addition, the figures for the IC50 in series [6], in series [11] and in series [12] were 4.65 µM, 2.17 µM and 1.64 µM, respectively.

Take `c1ccc2c(CCNc3nc(NCCc4c[nH]c5ccccc45)c4cccnc4n3)c[nH]c2c1`: the Activity in series [1] came to 75%. For the same compound, the viability at 100 µM in [2], in series [8] and in series [9] was < 45% throughout. For the same compound, in series [3], the viability at 72 h, up to 100 µM was 56%. Besides, the “fold change (FC)” value in [4] is 3. Besides, the outcome in series [5] and in series [10] was inactive. The half-maximal inhibitory concentration (IC50) in series [6] came out at 5.1 µM; in [11], 7.7 µM; in series [12], 3 µM.

On to `c1ccc(CCCNc2ccnc(NCCCc3ccccc3)n2)cc1`, for which the Activity in [1] is recorded as 50%. Moreover, the viability at 100 µM in [2], in series [8] and in [9] was < 45% in each case. Also, the viability at 72 h, up to 100 µM amounted to 10% in [3] and 1% in series [7]. In series [4], the outcome was inactive. For the same compound, the “fold change (FC)” value in series [5] came out at 3.2; in [10], 1.7. The IC50 came to 0.36 µM in [6], 8.67 µM in [11] and 12.4 µM in series [12].

Regarding `c1ccc(CNc2nc(NCc3ccccc3)c3cccnc3n2)cc1`, the viability at 100 µM in series [2], in series [8] and in [9] was < 45% each time. In addition, the viability at 72 h, up to 100 µM in series [3] amounted to 85%; in series [7], 90%. The “fold change (FC)” value in [4] came to 2.5; in [10], 4.6. Besides, the result in series [5] was inactive. The IC50 came to 10.3 µM in series [6], 13.4 µM in series [11] and 11 µM in [12]. The Activity in [13] amounted to 50%.

Take `CCCCCCNc1nc(SCC)nc2ncccc12`: the Activity in series [1] turned out to be 75%. Moreover, the viability at 100 µM in series [2], in series [8] and in series [9] was < 45% throughout. Besides, the “fold change (FC)” value in series [4] is reported as 8.1; in [5], 3.3; in series [10], 1.5. For the same compound, the IC50 turned out to be 1.4 µM in series [6], 5.9 µM in [11] and 22.5 µM in [12].

On to `c1ccc(CCCCNc2nc(NCCCCc3ccccc3)c3cccnc3n2)cc1`, for which the Activity in series [1] is recorded as 50%. The viability at 100 µM in [2], in series [8] and in series [9] was < 45% each time. Also, the viability at 72 h, up to 100 µM turned out to be 86% in series [3] and 82% in [7]. Moreover, the “fold change (FC)” value in series [4] is listed as 1.4; in series [10], 4.6. For the same compound, the outcome in series [5] was inactive. The IC50 worked out at 1.1 µM in series [6], 1.4 µM in series [11] and 5 µM in series [12].

For `Cc1ccc(CNc2nc(NCc3ccc(C)cc3)c3ccccc3n2)cc1`, the viability at 100 µM in [2], in series [8] and in [9] was < 45% throughout. Also, the values for the viability at 72 h, up to 100 µM in series [3] and in series [7] were 13% and 33%, respectively. Besides, the “fold change (FC)” value is reported as 5.2 in [4] and 4.3 in [10]. Also, in series [5], the result was inactive. Further, the IC50 in series [6] stood at 5.47 µM; in series [11], 15.4 µM; in series [12], 4.42 µM.

Consider `c1ccc(CCCNc2nc(NCCCc3ccccc3)c3cccnc3n2)cc1`, for which, in series [1], the Activity is 50%. Also, the viability at 100 µM in series [2], in series [8] and in [9] was < 45% in each case. The viability at 72 h, up to 100 µM in [3] and in series [7] was 0% in each case. Further, the “fold change (FC)” value in series [4] was found to be 6; in [5] it was 1.6; in series [10] it was 3.1. Also, the figures for the IC50 in [6], in series [11] and in series [12] were 5.8 µM, 13.2 µM and 1.7 µM, respectively.

As for `Cc1ccc(CNc2ccnc(NCc3ccc(C)cc3)n2)cc1`, the viability at 100 µM in [2], in series [8] and in series [9] was < 45% in each case. In addition, the viability at 72 h, up to 100 µM in series [3] is 6%; in [7] it was 1%. Moreover, the “fold change (FC)” value in [4] stood at 2; in [5], 1.5; in series [10] it was 4.8. The results for the concentration for half-maximal inhibition (IC50) in series [6], in series [11] and in series [12] were 19.1 µM, 22.2 µM and 14.9 µM, respectively.

Take `c1ccc(CCNc2ccnc(NCCc3ccccc3)n2)cc1`: the viability at 100 µM in [2], in series [8] and in [9] was < 45% in each case. In addition, the viability at 72 h, up to 100 µM in [3] and in series [7] was 5% each time. Besides, the result in series [4] was inactive. The “fold change (FC)” value is given as 1.3 in [5] and 1.2 in [10]. In addition, the IC50 is 3.01 µM in series [6], 9.14 µM in series [11] and 6.97 µM in series [12].

As to `Clc1ccc(CNc2nc(NCc3ccc(Cl)cc3)c3ccccc3n2)cc1`, the viability at 100 µM in series [2], in series [8] and in series [9] was < 45% in each case. Also, the viability at 72 h, up to 100 µM in series [3] and in series [7] was 0% in each case. The result in series [4] and in [5] was inactive. Also, the IC50 is 4.26 µM in [6], 6.41 µM in series [11] and 5.89 µM in series [12]. Further, in [10], the “fold change (FC)” value was determined as 2.

With `Brc1ccc(CCNc2nc(NCCc3ccc(Br)cc3)c3cccnc3n2)cc1`, the viability at 100 µM in series [2], in series [8] and in series [9] was < 45% in each case. Further, the figures for the viability at 72 h, up to 100 µM in series [3] and in series [7] were 90% and 100%, respectively. Besides, the “fold change (FC)” value in series [4] is on record as 7.2; in [10] it was 1.5. For the same compound, in [5], the outcome was inactive. Besides, the figures for the IC50 in series [6], in [11] and in series [12] were 2.7 µM, 11.5 µM and 4.1 µM, respectively.

Regarding `COc1ccc(CNc2nc(NCc3ccc(OC)cc3)c3ccccc3n2)cc1`, in [1], the Activity was determined as 50%. Also, the viability at 100 µM in [2], in series [8] and in series [9] was < 45% each time. Besides, the viability at 72 h, up to 100 µM worked out at 0% in [3] and 100% in series [7]. The “fold change (FC)” value was found to be 8.5 in series [4] and 5 in series [10]. Further, the result in series [5] was inactive. For the same compound, the values for the IC50 in series [6], in series [11] and in series [12] were 3.87 µM, 3.87 µM and 2.88 µM, respectively.
